The values that follow come from ChEMBL document CHEMBL1126685, “Bronchodilator activity of xanthine derivatives substituted with functional groups at the 1- or 7-position” (J Med Chem, 1993).

Usually EC50 stands for the concentration needed to bring the measured effect to its halfway point. As usually defined, the Ki is a measure of affinity in units of concentration, obtained from inhibition or displacement.

For experiment [1], the species on record is Cavia porcellus. Nature of the experiment: Effective concentration required in vitro for heart stimulation (right atrium) in guinea pig. Format: functional. Particulars: Cardiac atrium. A digest of the protocol:
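Isolated right atrium of male Hartley guinea pigs, 25 °C Krebs-Henseleit gassed 95% O2–5% CO2, 0.5 g tension; cumulative concentrations; beating rate via cardiometer triggered by isometric contraction. EC15 = concentration raising rate 15% above unstimulated; 3–5 experiments.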

Experiment [2] is filed under the species Cavia porcellus. Nature of the experiment: Effective concentration required in vitro for tracheal muscle (from male Hartley guinea pigs) relaxation. Particulars: Trachea. The class given is functional. A digest of the protocol: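 Tracheal ring chains from male Hartley guinea pigs (300–500 g), 37 °C Krebs-Henseleit pH 7.4, 95% O2–5% CO2, 0.5 g tension, spontaneous tone; cumulative compound addition, isotonic recording.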

Experiment [3] has as its target T1, Adenosine receptor A1 (Cavia porcellus, UniProt P47745).
T1 sequence (P47745 whole entry): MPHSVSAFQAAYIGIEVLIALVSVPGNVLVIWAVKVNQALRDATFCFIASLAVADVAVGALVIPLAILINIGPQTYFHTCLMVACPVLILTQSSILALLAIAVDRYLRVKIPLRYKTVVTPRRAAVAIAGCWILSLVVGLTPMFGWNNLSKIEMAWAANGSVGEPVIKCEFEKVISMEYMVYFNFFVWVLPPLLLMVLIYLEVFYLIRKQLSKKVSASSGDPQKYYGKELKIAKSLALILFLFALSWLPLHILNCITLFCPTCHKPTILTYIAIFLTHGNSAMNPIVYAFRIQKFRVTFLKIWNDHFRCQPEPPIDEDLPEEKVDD
The experiment is described as follows: Binding affinity against adenosine A1 receptor of cerebral cortex using [3H]CPX as a radioligand. Format: tissue-based.

Experiment [4] concerns the target cyclic AMP phosphodiesterase (guinea pig). Nature of the experiment: Inhibition of cyclic AMP-phosphodiesterase ( PDE) in the supernatant of tracheal muscle homogenate.
The nature of experiment [5]: Bronchoselectivity expressed as ratio of stimulatory activity in the right atrium (EC15) to relaxant activity in the tracheal muscle (EC50). Format: functional, Cardiac atrium.
The target in experiment [6] is Adenosine A2 receptor (guinea pig). Nature of the experiment: Binding affinity against adenosine A2 receptor of striatal membrane using [3H]CGS-21680 as a radioligand.

In turn, `CCCn1c(=O)n(C)c(=O)c2c1ncn2CC(=O)O` showed an EC15 in experiment [1] greater than 100 µM. In addition, the EC50 in experiment [2] was greater than 100 µM. For the same compound, the Ki in experiment [3] was greater than 200 µM.
With `CCCn1c(=O)n(CCC(C)=O)c(=O)c2[nH]cnc21`, the Ki was 13 µM in experiment [4], 144 µM in experiment [6] and 11.2 µM in experiment [3]. The compound further yielded an EC15 in experiment [1] of 27 µM. This compound also showed an EC50 in experiment [2] of 3.5 µM. Further, the Selectivity in experiment [5] worked out at 7.7.
Take `CCCn1c(=O)n(CCCN(C)C)c(=O)c2[nH]cnc21`: the results for the Ki in experiment [4], in experiment [6] and in experiment [3] were 92 µM, greater than 200 µM and 43.2 µM, respectively. The compound further registered an EC15 in experiment [1] greater than 100 µM. The same compound gave an EC50 in experiment [2] of 20.5 µM. Also, the Selectivity in experiment [5] was 4.9.
Take `CCCn1c(=O)n(CCC(=O)O)c(=O)c2[nH]cnc21`: the Ki was 60 µM in experiment [4], greater than 200 µM in experiment [6] and greater than 200 µM in experiment [3]. In experiment [1], the EC15 was greater than 100 µM. For the same compound, in experiment [2], the EC50 is 21.2 µM. Besides, the Selectivity in experiment [5] turned out to be 4.7.
`CCCn1c(=O)n(C)c(=O)c2c1ncn2CCOC`: the Ki in experiment [4] came to 72.7 µM; in experiment [6], 58.7 µM; in experiment [3], 12.4 µM. In experiment [1], this compound registered an EC15 greater than 100 µM. The compound further returned an EC50 in experiment [2] of 36.1 µM. Further, in experiment [5], the Selectivity is 2.8.
With `CCCn1c(=O)n(C)c(=O)c2c1ncn2CCC(=O)O`, the Ki in experiment [4], in experiment [6] and in experiment [3] was greater than 200 µM each time. Further, the EC15 in experiment [1] is greater than 100 µM. Further, the EC50 in experiment [2] was greater than 100 µM. In addition, in experiment [5], the Selectivity is given as 1.
Take `CCCn1c(=O)n(CCC(N)=O)c(=O)c2[nH]cnc21`: the values for the Ki in experiment [4], in experiment [6] and in experiment [3] were 56.3 µM, greater than 200 µM and 31.5 µM, respectively. In addition, the EC15 in experiment [1] came out at 31.2 µM. The EC50 in experiment [2] stood at 13.1 µM. Further, the Selectivity in experiment [5] was found to be 2.4.
For `C=CCCn1cnc2c1c(=O)n(C)c(=O)n2CCC`, the Ki in experiment [4] is 29.9 µM; in experiment [6], 5.6 µM; in experiment [3], 6 µM. In experiment [1], this compound displayed an EC15 of 30.6 µM. Further, the response in experiment [2] was half-maximal at 16.8 µM (EC50). Besides, the Selectivity in experiment [5] is recorded as 1.8.
For the compound `CCCn1c(=O)n(C)c(=O)c2c1ncn2CC(N)=O`, the Ki was 119 µM in experiment [4], greater than 200 µM in experiment [6] and greater than 200 µM in experiment [3]. In experiment [1], this compound returned an EC15 greater than 100 µM. The compound also registered an EC50 in experiment [2] greater than 100 µM. In experiment [5], the Selectivity came to 1.
Consider `CCCn1c(=O)n(CC(C)=O)c(=O)c2[nH]cnc21`, for which the figures for the Ki in experiment [4], in experiment [6] and in experiment [3] were 46.4 µM, greater than 200 µM and 11.4 µM, respectively. The same compound had an EC15 in experiment [1] of 45.7 µM. This compound displayed an EC50 in experiment [2] of 14.9 µM. The Selectivity in experiment [5] came out at 3.1.
For the compound `CCCn1c(=O)n(C)c(=O)c2c1ncn2CCC#N`, the Ki was 46 µM in experiment [4], greater than 200 µM in experiment [6] and 88.6 µM in experiment [3]. In experiment [1], the EC15 was greater than 100 µM. This compound returned an EC50 in experiment [2] of 27.6 µM. The Selectivity in experiment [5] was 3.6.
For the compound `CCCn1c(=O)n(CC#N)c(=O)c2[nH]cnc21`, the EC15 in experiment [1] was found to be 1.7 µM. Besides, in experiment [2], the response was half-maximal at 4.2 µM (EC50). Also, in experiment [3], the Ki is 2.1 µM.
In experiment [1], `CCCn1c(=O)n(CC)c(=O)c2[nH]cnc21` returned an EC15 of 6.1 µM. The response in experiment [2] was half-maximal at 1.3 µM (EC50). In addition, the Selectivity in experiment [5] is reported as 4.7. The compound also displayed a Ki in experiment [6] of 3.9 µM.
Consider `CCCn1c(=O)n(C)c(=O)c2c1ncn2CCC(N)=O`, for which the EC15 in experiment [1] is greater than 100 µM. Further, the EC50 in experiment [2] was greater than 100 µM. The compound further came in with a Ki in experiment [3] greater than 200 µM.
The compound `CCCn1c(=O)n(CC(N)=O)c(=O)c2[nH]cnc21` gave an EC15 in experiment [1] greater than 100 µM. This compound returned an EC50 in experiment [2] greater than 100 µM. This compound also gave an inhibition constant Ki in experiment [3] of 39.7 µM.
On to `C=CCn1cnc2c1c(=O)n(C)c(=O)n2CCC`, for which, in experiment [1], the EC15 was 22.4 µM. Also, a half-maximal response in experiment [2] (EC50) required 11.2 µM. The Ki in experiment [3] came out at 15.4 µM.
Regarding `CCCn1c(=O)n(C)c(=O)c2c1ncn2CC`, in experiment [1], the EC15 was greater than 100 µM.
